Source: PubChem BioAssay (Johns Hopkins Ion Channel Center)
Most compounds without a hit are left out; they make up all but 3.5% or so of the library.
MrgX1 antagonist – antagonists of human MrgX1 receptor, primary screen, HEK293 cells, Fluo-4 calcium flux; BAM8-22 antagonism; stronger effect = lower value; B-score at 10 µM; actives 1.3% (n = 310,000);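 active = calcium-response B-score plate-corrected more than 3 library SD below zero, starting fluorescence within 5 deviations, no agonist response on first addition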;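 note: peak minus trough fluorescence over baseline after final BAM8-22 challenge near maximal dose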
RGS4 block – RGS4 inhibitors, primary screen, cell-based, HEK293 M3R inducible RGS4, calcium flux; Regulator of G-protein signaling 4 (Homo sapiens), P49798; Fluo-4 calcium flux; stronger effect = higher value; triggered by carbachol at its EC20; B-score at 10 µM; actives 0.45% (n = 310,000);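 active = B-score, a plate-corrected calcium signal, over three deviations above library mean, with baseline fluorescence within five deviations of library mean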;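 note: RGS4 expression induced by doxycycline in cells with stable M3 receptor; B-score is computed from the integrated fluorescence ratio over baseline after carbachol; higher B-score means a larger calcium signal and so more RGS4 inhibition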
Target sequence (P49798 whole entry, looked up): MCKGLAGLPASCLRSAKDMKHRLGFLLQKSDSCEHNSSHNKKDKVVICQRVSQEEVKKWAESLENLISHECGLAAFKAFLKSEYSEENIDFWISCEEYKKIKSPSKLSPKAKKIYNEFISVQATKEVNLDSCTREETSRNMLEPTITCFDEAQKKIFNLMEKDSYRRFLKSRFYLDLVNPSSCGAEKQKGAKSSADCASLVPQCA
RGS4 act – RGS4 potentiators or activators, primary screen, cell-based, HEK293 M3R inducible RGS4, calcium flux; carbachol calcium flux Fluo4; stronger effect = lower value; B-score at 10 µM; actives 0.92% (n = 310,000); AID 463111, 2010;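 active = B-score of the integrated calcium signal more than 4 SD below the library mean, with starting fluorescence not abnormally high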;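 note: negative B-score means reduced calcium response which marks RGS4 activation or potentiation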
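Detection: kinetic calcium fluorescence imaging with Fluo4-AM dye, 2 µM / Material: HEK293 cells with stable M3R and inducible RGS4 / Schedule: recording 10 s baseline at 1 Hz, 100 s post-agonist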
MrgX1 agonist – agonists of human MrgX1 receptor, primary screen, HEK293 cells, Fluo-4 calcium flux | Fluo-4 calcium fluorescence, agonist mode; stronger effect = higher value | actives 0.44% (n = 310,000) | B-score at 10 µM | Mas-related G-protein coupled receptor member X1 (Homo sapiens), Q96LB2 | AID 588627, 2011;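 active = calcium response B-score plate-corrected fluorescence ratio at least 3 library SD, with starting fluorescence B-score inside 5 SD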
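Assay system: stable human MrgX1 HEK293 cell line. Quantity: 15,000 cells per well. Schedule: cells plated overnight, dye loaded 0.5 h 37 °C, 0.5 h room temperature. Detection: Fluo-4 NW calcium-flux fluorescence, kinetic read. Read-out basis: peak-minus-minimum fluorescence over baseline, converted to B scores. Control set: positive and negative control wells on each plate.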
MrgX1 allo act – positive allosteric modulators of MrgX1, primary screen, HEK293 cells, Fluo-4 calcium flux | Mas-related G-protein coupled receptor member X1 (Homo sapiens), Q96LB2 | FDSS; stronger effect = higher value | B-score at 10 µM | actives 0.63% (n = 310,000);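 active = plate-corrected calcium response at least 3 library SD above typical, normal starting fluorescence, not activating the receptor alone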;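 note: compound read alongside a low EC10 to EC30 dose of BAM8-22 agonist; peak minus trough fluorescence over baseline measured at the second addition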
* marks the source's active call; other numbers are inactive results; i = inactive; nt = no result shown.

SMILES	MrgX1 antagonist	RGS4 block	RGS4 act	MrgX1 agonist	MrgX1 allo act
CCc1cc2c(=O)[nH]c(N3CCCC3)nc2s1	i	i	i	i	i
O=S(=O)(c1cccc(F)c1)N1CCc2sccc2C1c1ccc(OC(F)(F)F)cc1 (stereo not given)	i	i	i	i	i
Cc1ccc(/C=N/NC(=O)CSc2nc3ccccc3c(=O)n2-c2ccccc2C)s1	i	i	i	i	i
CCOc1ccc(S(=O)(=O)N2CCC(C(=O)NCCN3CCOCC3)CC2)cc1C	i	i	i	i	i
Cc1ccccc1-c1nc2cc(NC(=O)C3CC3)ccc2o1	i	i	i	i	i
COc1cc(/C=C2/C(=O)c3cccc([N+](=O)[O-])c3C2=O)c(Br)cc1O	i	nt	nt	34.8*	i
COC(=O)C1=NN(C(=O)c2ccccc2)C(C)(O)C1 (stereo not given)	i	i	i	i	i
CSc1ccc(S(=O)(=O)Nc2ccc(NC(C)=O)cc2)cc1	i	i	i	i	i
COc1ccc(-c2cc(-c3ccccc3)c(C#N)c(SCC(=O)O)n2)cc1	i	i	i	i	i
Cc1ccc(N=C2C(=O)Nc3ccccc32)cc1	i	i	i	42.3*	i
Cc1cccc([N+](=O)[O-])c1NC(=O)CN(Cc1ccccc1)Cc1ccccc1	i	i	-8.61*	i	i
FC(F)(F)c1cc(NC2CCCCC2)ccn1	i	i	i	i	i
Cc1cccc([C@@H]2[C@@H]3C(=O)N(Cc4ccccc4)C(=O)[C@@H]3[C@]3(Cc4ccc(Cl)cc4)C(=O)N(c4ccccc4)C(=O)N23)c1	-6.6*	i	i	i	i
CCOC(=O)C1(CC2CCCCO2)CCN(Cc2cn[nH]c2-c2cccc(F)c2)CC1 (stereo not given)	i	i	i	i	i
O=C(O)c1cc(S(=O)(=O)Nc2ccc(OCc3ccccc3)cc2)ccc1Br	i	i	i	i	i
CC(COc1ccccc1Cc1ccccc1)N1CCCCC1 (stereo not given)	i	i	-7.38*	i	i
O=C1CSC(c2ccccc2Br)N1c1ccc(Cl)cn1 (stereo not given)	i	i	-7.01*	i	i
Cc1ccc(C(=O)NCC2CCCN2S(=O)(=O)c2cccs2)cc1C (stereo not given)	i	i	i	i	i
O=c1[nH][nH]c(-c2ccccc2)c1C=Nc1ccc(C(F)(F)F)cc1	i	i	i	i	i
COC(=O)c1ccc(C23CC4(C2)[C@H](CN(C)[C@@H]4c2ccccc2)C3c2ccc(Cl)nc2)cc1 (stereo not given in full)	i	i	-7.11*	i	i
Cc1ccc(/C(=N\O)c2oc3c(C)c4oc(=O)cc(C)c4cc3c2C)cc1	i	i	-8.08*	i	10.2*
Cc1nn(-c2ccc(Cl)nn2)c(=O)c2ccccc12	i	i	i	i	13.9*
CCCC1=Nc2cc(C(=O)N3CCC(C(=O)OCC)CC3)ccc2Sc2ccccc21	i	i	i	i	i
O=[N+]([O-])c1ccc(Sc2cccc[n+]2[O-])c2nonc12	nt	i	-8.39*	nt	nt
CCC(=O)c1ccccc1OCCCN1CCC(Cc2ccccc2)CC1	-5.56*	i	i	i	i
NCCNC(=O)Cc1cccc(NC(=O)Cc2ccc(Nc3ncnc4c3ncn4[C@@H]3O[C@H](CO)[C@@H](O)[C@H]3O)cc2)c1	i	i	i	i	8.17*
N#C/C(=C/Nc1ccccc1F)S(=O)(=O)c1ccc(Cl)cc1	i	i	i	i	i
COn1c(-c2ccccc2)c(C=O)c2ccccc21	i	i	i	i	18.8*
COc1cc(OC)c(NC(=S)Nc2cc(Cl)cc(Cl)c2)cc1Cl	-4.7*	i	i	i	i
